Published values from different studies.
Compare with care: the assays were run in different laboratories.

| SMILES | assay | test system | setting | endpoint | result |
| --- | --- | --- | --- | --- | --- |
| C[C@H]1COCCN1c1nc(NCc2cccnc2C(F)(F)F)c2cccnc2n1 | metabolic stability | dog, hepatocytes |  | hepatocyte CLint | 10 µL/min/10⁶ cells |
| C[C@]12CC[C@H](n3ccnc3)CC1=CC[C@@H]1[C@@H]2CC[C@]2(C)C(n3cnc4ccccc43)=CC[C@@H]12.Cl |  | male CD-1 mouse, plasma | intravenous, 1 mg/kg | half-life | 17.1 h |
| NCC(=O)Nc1ccc(-n2nc(C(F)(F)F)cc2-c2ccc3c(ccc4ccccc43)c2)cc1 |  | mouse, plasma | oral, 80 mg/kg, single dose | half-life | 22 h |
| CC[C@H]1CN2CC[C@H]1C[C@@H]2[C@@H](O)c1ccnc2ccc(OC)cc12 |  | water |  | logP | 3.43 |
| N#Cc1ccccc1OC(=O)NCCCCCn1ccc2ccc(F)cc21 | HPLC |  |  | chromatographic logP | 3.9 |
| N=c1c2c(-c3ccccc3)c(-c3ccccc3)n(Cc3ccccc3)c2ncn1[C@H]1CC[C@H](O)CC1 |  | female minipig, plasma | oral, 2.5 mg/kg, single dose | half-life | 98.4 h |
| C[C@]12CC[C@H](O)CC1=CC[C@@H]1[C@@H]2CC[C@]2(C)C(n3cnc4ccccc43)=CC[C@@H]12.Cl |  | mouse, plasma | oral, 10 mg/kg | half-life | 5.16 h |
| O=C(NCCCCCn1ccc2ccc(F)cc21)Oc1ccc(C(=O)O)cc1 | HPLC |  |  | chromatographic logP | 2.8 |
| Cc1cc(C)nc(Nc2ncc(C(=O)NCCc3c(C)[nH]c4ccccc34)cn2)c1 | metabolic stability | cynomolgus monkey, hepatocytes | 1 µM | half-life | 0.267 h |
| CN[C@H](CC(C)C)C(=O)N[C@H]1C(=O)N[C@@H](CC(N)=O)C(=O)N[C@H]2C(=O)NC3C(=O)N[C@H](C(=O)N[C@H](C(=O)NCCC[N+](C)(C)C)c4cc(O)cc(O)c4-c4cc3ccc4O)[C@H](O)c3ccc(c(Cl)c3)Oc3cc2cc(c3OC2OC(CO)C(O)[C@H](O)[C@@H]2O[C@H]2CC(C)(NCc3ccc(-c4ccc(Cl)cc4)cc3)[C@H](O)[C@H](C)O2)Oc2ccc(cc2Cl)[C@H]1O (some centres unmarked) |  | mouse, plasma | intravenous, 10 mg/kg | half-life | 7 h |
| N[C@@H](Cc1ccccc1)C(=O)N1C/C(=C\c2ccc(Cl)c(Cl)c2)C(=O)/C(=C/c2ccc(Cl)c(Cl)c2)C1 |  | mouse, plasma | oral, 20 mg/kg | half-life | 2.6 h |
| O=C(NCCCCCn1ccc2ccc(F)cc21)Oc1cccc2[nH]ccc12 | HPLC |  |  | chromatographic logP | 3.5 |
| Nc1nc(-c2ccccc2)nc2[nH]nc(Nc3ccc(C(F)(F)F)cc3)c12 |  | mouse, plasma | oral, 100 mg/kg, 30 min | concentration | 418 ng/mL |
| O=C(NCCCCCn1ccc2ccc(F)cc21)Oc1cccnc1 | HPLC |  |  | chromatographic logP | 2.6 |
| C=C[C@H]1C[N@@]2CC[C@H]1C[C@@H]2[C@@H](O)c1ccnc2ccccc12 |  | water |  | logP | 2.82 |
| O=C(NCCCCCn1ccc2ccc(F)cc21)Oc1ccc(F)cc1 | HPLC |  |  | chromatographic logP | 4.2 |
| CCCCCCCC/C=C\CCCCCCCC(=O)OC[C@](C)(O)C[C@@H]1NC(=O)[C@@H]2Cc3c([nH]c4ccccc34)SC[C@H](NC(=O)[C@@H]([C@H](C)O)NC(=O)[C@H](C)NC1=O)C(=O)N1C[C@@H](O)C[C@H]1C(=O)N[C@@H](C)C(=O)N2 |  |  |  | logP | 1.7 |
